Data taken from ChEMBL document CHEMBL1221389, “Fluorescent schweinfurthin B and F analogs with anti-proliferative activity” (2010).
Active and inactive are the calls of the source. The rule behind the calls is not given here.

Assays:
[1] = test system: SF-295; experiment: Cytotoxicity against human SF295 cells after 44 hrs by MTT assay; type: functional; conditions: SF-295, 44 h, read-out: ED50 (the source's name)
Method in brief: (§1)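 Exposure to compound lasted 44 h. SF-295 cells were kept in RPMI 1640 and A549 cells in F-12, each with 10% FBS, antibiotics and L-glutamine, at 37 °C and 5% CO2. Medium was then replaced with MTT-containing medium (phenol red-free RPMI for SF-295, F-12 for A549) up to 48 h total. Cells were solubilized overnight at room temperature in HCl/Triton X-100/isopropanol stop solution, and absorbance was read at 540 and 650 nm. ED50 was derived from the dose-response.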

[2] = test system: A549; experiment: Cytotoxicity against human A549 cells after 44 hrs by MTT assay; type: functional; conditions: A549, 44 h, read-out: ED50 (the source's name); method in brief: as §1
[3] = test system: SF-295; experiment: Cellular uptake in human SF295 cells assessed as perinuclear localization at 500 nM after 24 hrs by fluorescence microscopy; type: functional, cell-based
Method in brief: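 SF-295 glioma cells, from NCI, grown in RPMI 1640 with 10% FBS, amphotericin B, penicillin/streptomycin and L-glutamine at 37 °C, 5% CO2. Plated on coverslips and exposed to compound at 500 nM for 24 h at about 45% confluency. Then washed three times in PBS, fixed in 4% formaldehyde for 15 min, nuclei stained with DAPI, and compound fluorescence imaged.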

COc1cc(/C=C/c2cc3c(c(OC)c2)O[C@]2(C)C[C@@H](O)[C@@H](O)C(C)(C)[C@H]2C3)cc(O)c1/C=C/c1ccc(N)cc1
EC50 [1]: 20 nM | EC50 [2]: 3200 nM

COc1cc(/C=C/c2cc3c(c(OC)c2)O[C@]2(C)C[C@@H](O)[C@@H](O)C(C)(C)[C@H]2C3)cc(O)c1/C=C/c1ccc([N+](=O)[O-])cc1
EC50 [1]: 40 nM | EC50 [2]: 700 nM

COc1cc(/C=C/c2cc3c(c(OC)c2)O[C@]2(C)CC[C@@H](O)C(C)(C)[C@H]2C3)cc(O)c1/C=C/c1ccc([N+](=O)[O-])cc1
EC50 [1]: 100 nM | Activity [3]: Active | EC50 [2]: 2700 nM

COc1cc(/C=C/c2cc3c(c(OC)c2)O[C@]2(C)CC[C@@H](O)C(C)(C)[C@H]2C3)cc(O)c1/C=C/c1ccc(N)cc1
EC50 [1]: 400 nM | EC50 [2]: 3000 nM

COc1ccc(/C=C/c2cc(O)c(/C=C/c3ccc(N)cc3)c(OC)c2)cc1OC
EC50 [1]: > 1000 nM | EC50 [2]: > 10000 nM

COc1cc(/C=C/c2cc(O)c(/C=C/c3ccc([N+](=O)[O-])cc3)c(O)c2)cc2c1O[C@]1(C)CC[C@@H](O)C(C)(C)[C@H]1C2
EC50 [1]: 50 nM | EC50 [2]: 800 nM

COc1ccc(/C=C/c2cc(O)c(/C=C/c3ccc([N+](=O)[O-])cc3)c(OC)c2)cc1OC
EC50 [1]: > 1000 nM | EC50 [2]: > 10000 nM
